From the EternaBench riboswitch data

System: MS2 coat protein
Assay: apparent Kd, MS2 coat protein; higher = weaker binding; RNA-MaP array
How it was run: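 Apparent Kd was taken as the median of binding curves fitted cluster by cluster. The designed RNAs were made by transcription of sequenced DNA templates on an Illumina sequencing chip and exposed to fluorescently labeled MS2 coat protein (1.5 nM to 3 μM) at room temperature, with or without input ligand, for 0.8–1.5 h at the lowest and 10–20 min at the highest concentrations. Any design measured on fewer than 10 clusters was left out.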

[1] = designed as: OFF switch for flavin mononucleotide, no ligand
[2] = ligand present: flavin mononucleotide, designed as: OFF switch for flavin mononucleotide
[3] = designed as: ON switch for flavin mononucleotide, no ligand
[4] = ligand present: flavin mononucleotide, designed as: ON switch for flavin mononucleotide
[5] = designed as: OFF switch for theophylline, no ligand
[6] = ligand present: theophylline, designed as: OFF switch for theophylline
[7] = designed as: ON switch for tryptophan, no ligand
[8] = ligand present: tryptophan, designed as: ON switch for tryptophan

Row | Sequence | apparent Kd [1] [nM] | apparent Kd [2] [nM] | apparent Kd [3] [nM] | apparent Kd [4] [nM] | other results
1 | CAGGAUCCGAAGAAGGGCAUCGGCCACAGGGCUGCAGGAUAUUCAAUUCAUGCAACAUGAGGAUCACCCAUGUAAUGGGCCGUU | 27.5 | 22.3 | – | – | –
2 | UUGCAACAAACAGGAUAUACGCGGACUUCACGGGUAGAAGGGUUCGACCAGGAGAUAUCCCACAUGAGGAUCACCCAUGUCGUC | 163 | 130 | – | – | –
3 | AGCUAUUCGGGUAAGGAUAUCGAUGUUGUUACAUGAGGAUCACCCAUGUUGCUCGACAUCAGUGACGAGAAGGUACAGCGUGGUAU | – | – | 8.89 | 8.79 | –
4 | ACAGACAAGUAGAAGGCAAUGAGGAGUGAAAAUUGAGGAUAUACCAGCAUGAGUGCCUACAUGAGGAUCACCCAUGUGUAGAUU | 388 | 395 | – | – | –
5 | CGAUCUGGCUAAGGAUAUCAAGUGCGCAUGGUUUGACAGCACAUGAGGAUCACCCAUGUAACGCAUGAGAAGGUAGGCACACAG | 223 | 183 | – | – | –
6 | CAAUGCGGUUAGGAUACCAGCGACACACACUUCUCACAACACAUGAGGAUCACCCAUGUCCGCCCUUGGCAGCCUUGACUAAGGU | – | – | – | – | apparent Kd [5]: 30.1 nM; apparent Kd [6]: 146 nM
7 | GUGCCACAUGAGGAUCACCCAUGUUUGGCAAGCAAAGGAUAUGGAAUGAUGGCUCGCAGCCCAGAAGGUUGUUGUG | – | – | 4.52 | 4.76 | –
8 | CUCGAAUUAUCAGGAUAUCCACAAUUCGAAGAAGGAGAAGGGAUGGCAGGGCUAACAUGGAACAUGAGGAUCACCCAUGUGCAA | – | – | 11.2 | 9.94 | –
9 | GAGCCACAUGAGGAUCACCCAUGUCAGGAUAUCGCAAGCGGGAAUAAGCCAACGUCUACGAGAAGGGACUAAUG | 9.79 | 10.3 | – | – | –
10 | UGAAACUAGCCUAAGGAUAUAUAAGUGUGAACAUGAGGAUCACCCAUGUAUGGGAACAAGUGCUGAUAGAAGGUAGGAAUCUCCAA | – | – | 80.3 | 43.2 | –
11 | AGGCCCUCACAUGAGGAUCACCCAUGUACGUACGCAGGUGGAAGAAGGCCGGUACAACCUAAUCCGGAGGAUAUUCGAAUUAAC | 372 | 199 | – | – | –
12 | UCAUAUUAAGGCGAGGAUAUACACGAUCCCACAUGAGGAUCACCCAUGUUUUGAUCAUGCCCUGUGUAGAAGGCGCACCUACGGGA | – | – | 78.9 | 49.5 | –
13 | AGUCACAUGAGGAUCACCCAUGUGCCAGAACGAGGACCGGUACGGCCGCCACUCGAGGCGUCCGUCGACAAUAAUGUGAACUGCA | – | – | – | – | apparent Kd [7]: 10.7 nM; apparent Kd [8]: 12.1 nM
14 | CAAUGGGAACCAUAUGUUUACAUGAGGAUCACCCAUGUUACAUAGGAUAUCUCGGUUGGGUUCGUAGAGAAGGAUGUAGAGUAG | 5.28 | 5.3 | – | – | –
15 | GUCAGGCAACAGAAGGGAGGAUAUAACCGACAUGAGGAUCACCCAUGUGUAAAAGAAACAGUCGCUCAGGAUAUGUUCAACGUG | – | – | 15.9 | 9.36 | –
16 | CAUGUAGGCGAGAAGGCAACCGCGGUCCGGGAUUGAGGAUAUCGGCCAGGUGAUCCCGCCCAACAUGAGGAUCACCCAUGUAGC | 339 | 202 | – | – | –
17 | AAAACUUCUAAGAAGGUGAUUUGGGCAUAUCGUCGUUUUACAUGAGGAUCACCCAUGUUUAACGUCAAGGAUAUUAGGGAUUCC | 6.11 | 5.9 | – | – | –
18 | CAUCAUGGGCUUGGACAAAUUGUGCUUGAUACCAGAAAUCACCGGUUCCCUUGGCAGCAACCCACAUGAGGAUCACCCAUGUGGA | – | – | – | – | apparent Kd [5]: 20.6 nM; apparent Kd [6]: 31.2 nM
19 | GAUCGUUGGGUAAGGAUAUAAGUUUAUUGCUUGGGUUAGAAGGUACAUGAGGAUCACCCAUGUAGGUGAGUCAC | 76.2 | 61.8 | – | – | –
20 | GAACUUCGAGUCAGGAUAUGUACAUCAAAACCAAAACAGAAGGGACAUGAGGAUCACCCAUGUGAGCUAGGAUU | 14.3 | 14.4 | – | – | –
21 | UGCACCGCAGGAUAUACAAUGGAGGACGUUGUGAAUCAUAGACAUGAGGAUCACCCAUGUAGAAGGGCGUAUAA | 34 | 78.5 | – | – | –

Row | Sequence | apparent Kd [1] [nM] | apparent Kd [2] [nM] | apparent Kd [3] [nM] | apparent Kd [4] [nM] | other results
22 | UAUAACGAAAGAGGAUAUAUCGGCCGUCUACGGAUAGAAGGCUUUCGCUAUGGCACUGAUGAUCUACAUGAGGAUCACCCAUGU | 7.91 | 7.19 | – | – | –
23 | CCUCUCUUCCAGAAGGCUAUCCUAGCAUACGAUAGAGGAUAUGGACCACAAUACGGGUAGAGACACAUGAGGAUCACCCAUGUU | – | – | 72.4 | 185 | –
24 | CGGAAACAUGAGGAUCACCCAUGUGUAGAAAAGACAGGAUAUGACAAGGGCUUGAAGUGCUCAGAAGGGUCUGGAC | – | – | 15.4 | 11.2 | –
25 | CUCACCUCGUGGAAGGAUAUACACUUUAGCACAUGAGGAUCACCCAUGUCCGCCGCAAAUCCUAGGUAGAAGGUCCGCAACAUUCG | – | – | 23.5 | 18 | –
26 | GCAUAUGCAUACAUGAGGAUCACCCAUGUGGAACUAAGGGCGAAGGAUAUGUGUUAAACUACGAGACAGAAGGUCGUGAGUAGA | – | – | 19.9 | 15.2 | –
27 | ACGAUGAUAGAAGGAUAUAGGCCGAACAUGAGGGACAUGAGGAUCACCCAUGUGACAGUCGGACCCUAGAAGGUCUCGAUACUC | 21.2 | 15.1 | – | – | –
28 | UAUAAUGAAGGAUAUACAUGAGGAUCACCCAUGUUAGACUCUCAGUCGACAGUAAUCCGUAGAAGGUCAUGCCA | 12.3 | 13.6 | – | – | –
29 | CCAGGACAUGAGGAUCACCCAUGUCAACAUCAAAUAAGCGCGUAGGAUAUCAAUACUGAAAGCUUUGAGAAGGACGAGAGGGUA | – | – | 22.8 | 17.8 | –
30 | UCAUCGAGAGAGGAUAUCGUAGCAAUUCACCAGCGAGAAGGCUCGACAUGAGGAUCACCCAUGUGGCUCCGCUU | 24.2 | 73.6 | – | – | –
31 | AAAAUACAUGAGGAUCACCCAUGUCGCAAAUGCAUAGGAUAUGAUGAUGCUAAACACGCAUCAGAAGGAUGUAGAA | – | – | 10.9 | 9.52 | –
32 | AGGUAGCGAGACUUACAUGAGGAUCACCCAUGUACCACGCGGAAGGAUAUAACGGCAGGCUUUGCUUAGAAGGUCCGCGGUACU | 26.9 | 20.4 | – | – | –
33 | CCCUCGUCAACGGCCGCCACUGUGAUUCACUAAGAUAAUAUUGCACAUGAGGAUCACCCAUGUCUCAGGACCGGGUUGGUGUGUC | – | – | – | – | apparent Kd [7]: 105 nM; apparent Kd [8]: 65.9 nM
34 | GUCAUUCAAGUGAGGAUAUCUGCGAUGCCGAAAGGAGAGAAGGCACAUGAGGAUCACCCAUGUGGUGUUUAUAU | 34.5 | 57.4 | – | – | –
35 | AAAUUAACGAAGAAGGCCUGACGACAUGACUACAUGAGGAUCACCCAUGUUGCAGCACAAUAUAAGGAGGAUAUUCGACAAGCU | – | – | 10.2 | 6.86 | –
36 | GGAUGAAGGAAGGAUAUUACGCAGCAACGACCGUAAGAAGGUCCAACAUGAGGAUCACCCAUGUGGUGCUUACU | 33.2 | 159 | – | – | –
37 | GCACCGCGAGGAUAUACUCUGGCUAUAAUACCAUAUGACAAACAUGAGGAUCACCCAUGUAGAAGGCGCGAUGU | 10.4 | 14.2 | – | – | –
38 | UGUUUGCAAAGAGGAUAUUGGCCAACUGCUGGACAAGAAGGCUUUUAACAAGAUCCUUACAUGAGGAUCACCCAUGUUAGCGUA | 69.2 | 115 | – | – | –
39 | UCUUUUCAACAGAAGGAAUGCAGGCGAUAUGAUUGUUUCCGUCAGACAUGAGGAUCACCCAUGUAUUAGGAUAUGUGAAACAGU | 6.2 | 7.15 | – | – | –
40 | AAUUGUCGAGCAGGAUAUAGCUGACAGGAUAUUCAACUAACGACAUGAGGAUCACCCAUGUGUGGCUAGAAGGGCUUCAAGGCA | – | – | 15.2 | 11.5 | –
41 | AGCAAGACCGAGUCCAAUAACAUGAGGAUCACCCAUGUGUUCGAGGAUAUUAGGACUGAUGGGACUAAGAAGGCGAUCCCUUGU | – | – | 46.5 | 37.2 | –
